Screening results: PubChem BioAssay, Sanford-Burnham Center for Chemical Genomics
Hits are enriched below; roughly 1.4% of the tested compounds scored in any of these assays.
HKDC1 inh: inhibitors of human hexokinase HKDC1. Q2TB90. inhibition, % at 20 µM. 340,000 compounds, 0.16% hits. recombinant HKDC1, G6PDH/diaphorase resazurin coupled fluorescence;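 active = inhibition above about 35% when tested at 20 µM, limit read from the data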;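 note: plate controls were DMSO wells with enzyme for no effect and DMSO wells lacking enzyme for full effect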
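Test system: recombinant HKDC1 (HK5) hexokinase enzyme, produced in-house / Doses: 20 µM test compound, 1% DMSO / Timing: 90 min, room temperature / Detection: G6PDH/diaphorase-coupled fluorescence, 1 mM NADP, 100 µM resazurin, 525/613 nm / Control set: DMSO wells with and without enzyme mix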
PfGluPho inh: PfG6PD (Plasmodium falciparum) enzyme inhibition; PfGluPho enzyme, NADPH resazurin-diaphorase fluorescence; inhibition, % at 20 µM; 350,000 compounds, 0.78% hits;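 active = inhibition reaching at least a set limit at 20 µM in the primary screen, cut at about 59% in these data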;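 note: 0% = DMSO wells with substrate and 100% = DMSO wells lacking glucose-6-phosphate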
iPSC survival up: increases survival of single human iPS cells | 360,000 compounds, 0.044% hits | hiPSC single-cell survival, ATPlite luminescence; 100% = ROCK inhibitor wells, 0% = DMSO | survival enhancement, % at 20 µM; in the data active = survival enhancement above about 18%;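 note: cells exposed to compounds for 16 hours before the ATP read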
A3G deaminase: inhibitors of human APOBEC3G DNA deaminase. Q9HC16. recombinant A3G, ssDNA deamination FAM/TAMRA fluorescence. inhibition, % at 20 µM. 330,000 compounds, 0.28% hits;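 active = inhibition of at least 40% at 20 µM, with no more than 30% in the related APOBEC3A deaminase screen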;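 note: plate controls were DMSO wells with A3G for no effect and wells lacking A3G enzyme for full effect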
Target sequence (Q9HC16 whole entry, looked up): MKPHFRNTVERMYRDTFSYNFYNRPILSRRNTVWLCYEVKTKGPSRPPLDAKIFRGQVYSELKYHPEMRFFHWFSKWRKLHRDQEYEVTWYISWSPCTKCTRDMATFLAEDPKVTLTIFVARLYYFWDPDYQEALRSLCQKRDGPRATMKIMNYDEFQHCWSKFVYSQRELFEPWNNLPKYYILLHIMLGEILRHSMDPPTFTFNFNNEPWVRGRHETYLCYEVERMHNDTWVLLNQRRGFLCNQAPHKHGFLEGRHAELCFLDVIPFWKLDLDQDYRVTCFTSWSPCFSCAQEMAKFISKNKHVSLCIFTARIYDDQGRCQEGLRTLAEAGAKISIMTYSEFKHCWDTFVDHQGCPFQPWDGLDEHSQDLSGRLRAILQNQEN
APOBEC3A inh: human APOBEC3A DNA deaminase inhibition | inhibition, % at 20 µM | P31941 | 330,000 compounds, 0.41% hits | AID 493011 | recombinant A3A, FAM/TAMRA ssDNA deamination fluorescence;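 active = at least 40% inhibition at 20 µM here, with at most 30% in a related deaminase screen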;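 note: plate controls were A3A with DMSO for no effect and wells lacking A3A enzyme for full effect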
A3G conf: APOBEC3G (human) deaminase inhibition, confirmed | inhibition, % at 20 µM | 890 compounds, 72% hits | recombinant A3G ssDNA deaminase, UDG/FAM-TAMRA fluorescence | AID 493152 | shares compounds with A3G deaminase;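 active = inhibition reaching a set limit in any replicate at 20 µM, the limit being 80% of the first screen's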
UDG A3G counter: E. coli UDG inhibition in APOBEC3G counter-screen; 710 tested, under 10 active; UDG counterscreen, FAM/TAMRA oligo fluorescence; shares compounds with A3G deaminase; AID 504715; inhibition, % at 20 µM;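 active = compounds giving 40% or more inhibition at 20 µM in any one of the three replicates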;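 note: plate controls were DMSO wells with UDG and oligo for no effect and DMSO wells lacking both for full effect; inhibitors lower the FAM signal released by uracil excision and alkaline cleavage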
Target sequence (P12295 whole entry, looked up): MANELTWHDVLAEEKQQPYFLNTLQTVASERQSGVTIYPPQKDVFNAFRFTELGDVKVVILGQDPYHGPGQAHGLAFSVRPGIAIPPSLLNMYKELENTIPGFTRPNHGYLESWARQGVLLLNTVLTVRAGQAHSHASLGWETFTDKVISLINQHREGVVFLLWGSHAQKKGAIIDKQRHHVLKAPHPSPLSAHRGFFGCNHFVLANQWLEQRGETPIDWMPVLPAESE
HKDC1 act conf: HKDC1 (human) activation, single-dose confirmed | shares compounds with HKDC1 inh | recombinant HKDC1, G6PDH/diaphorase resazurin fluorescence; active compounds read low | inhibition, % at 20 µM | 740 compounds, 14% hits;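 active = inhibition at or below a set negative limit, negative inhibition meaning the enzyme was activated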
PfGluPho conf: confirmation of Plasmodium falciparum G6PD inhibitors; shares compounds with PfGluPho inh; recombinant PfGluPho, NADPH-diaphorase-resazurin fluorescence; inhibition, % at 20 µM; 2,400 compounds, 34% hits; AID 504753;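 active = inhibition of at least 50% at 20 µM in any single replicate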;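 note: 0% = DMSO with substrate and 100% = DMSO lacking glucose-6-phosphate substrate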
Diaph ctr 10uM: inhibits diaphorase or oxidizes, flagging false PfG6PD hits; shares compounds with PfGluPho inh; diaphorase-coupled resazurin reduction, fluorescence, NADPH 10 uM; inhibition, % at 20 µM; 820 compounds, 39% hits; AID 504862;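 active = average inhibition reaching 50% or more with the compound at 20 µM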;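 note: resorufin red fluorescence formed as diaphorase reduces resazurin using NADPH; 0% = DMSO with enzyme and 100% = DMSO without enzyme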
Diaphorase 30uM: counter-screen for P. falciparum G6PD inhibitors: diaphorase inhibitors, oxidizers; Diaphorase/resazurin coupled assay, resorufin fluorescence, 30 uM NADPH; 820 compounds, 29% hits; shares compounds with PfGluPho inh; inhibition, % at 20 µM;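 active = inhibition averaging 50% or more, tested at 20 µM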;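 note: 0% = DMSO with enzyme and 100% = DMSO wells lacking diaphorase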
* marks the source's active call; other numbers are inactive results; / = no result shown.

SMILES	HKDC1 inh	PfGluPho inh	iPSC survival up	A3G deaminase	APOBEC3A inh	HKDC1 act conf	others
COC(=O)c1sc(=S)n(-c2cccc(Cl)c2)c1N	-15	72*	0	54*	2	/	A3G conf=30*;UDG A3G counter=-3;PfGluPho conf=27
CCOC(=O)c1cc(C)[nH]c(=S)c1C#N	9	74*	0	63*	-3	/	A3G conf=82*;UDG A3G counter=6;PfGluPho conf=46
CC(=O)c1cc(C(=O)N2CCCC(CCC(=O)N(C)CCc3ccccn3)C2)cs1 (stereo not drawn)	-5	0	0	-8	3	/
Nc1nc(N)c2cc(CNc3ccc(Cl)c(Cl)c3)ccc2n1	/	36	-2	/	/	/
COc1ccccc1NS(=O)(=O)c1cc(NC(=O)C2CCC2)ccc1N1CCCCC1	-3	60*	1	49*	-1	/	A3G conf=77*;UDG A3G counter=-2;PfGluPho conf=27
Cc1ccc([N+](=O)[O-])cc1S(=O)(=O)NCCc1cn2ccccc2n1	-6	-3	-1	1	4	/
N#Cc1ccc2c(c1)nnn2-c1ccccc1	5	23	0	-8	-3	/
C[C@H](NC(N)=O)C(=O)Nc1ccc(N2CCOCC2)c(S(=O)(=O)Nc2ccc(Cl)cc2)c1	-13	76*	1	46*	-2	/	A3G conf=30*;UDG A3G counter=3;PfGluPho conf=58*;Diaph ctr 10uM=2;Diaphorase 30uM=-16
O=C(CNC(=O)c1ccccc1)Sc1ccccc1	-1	2	-2	/	/	/
CCOC(=O)CC1(NC(=O)C2CCC(=O)N(Cc3ccccc3OC)C2)CCCCC1 (stereo not drawn)	-4	-5	0	-2	0	/
CN(CC(=O)Nc1cccc(F)c1)C(=O)Cn1c(=O)cnc2ccccc21	1	-17	4	-8	2	/
CCOC(=O)c1cc(-c2ccccc2)sc1NC(=O)c1ccc(OC)c(OC)c1	-12	78*	0	57*	1	/	A3G conf=47*;UDG A3G counter=-2;PfGluPho conf=47
COc1ccc(-c2nc3ccccc3c(=O)n2NC(=S)N(C)C)cc1	-19	80*	2	52*	-2	/	A3G conf=64*;UDG A3G counter=5;PfGluPho conf=44
COCCNC(=O)C1(C)CCN(C(=O)c2ccc3c(c2)C(C)(C)CCC3(C)C)C1 (stereo not drawn)	/	/	-2	/	/	/
COc1ccccc1NS(=O)(=O)c1cc(NC(=O)c2ccc(Cl)nc2)ccc1N1CCCC1	-4	72*	0	66*	2	/	A3G conf=68*;UDG A3G counter=-4;PfGluPho conf=50*;Diaph ctr 10uM=-3;Diaphorase 30uM=-1
COc1cc(C=O)ccc1OCC(=O)Nc1ccc2c(c1)OCO2	-2	1	0	-11	-5	/
O=C(O)COc1ccccc1/C=N/NC(=O)c1cc2ccccc2cc1O	4	1	0	-3	2	/
Cc1ccc(S(N)(=O)=O)cc1NC(=O)c1ccc2c3c(cccc13)CC2	-4	22	0	-9	-1	/
CC1NC(=O)c2cc3ccccc3cc2-n2c1nc1cc(Cl)ccc1c2=O (stereo not drawn)	/	-6	4	/	/	/
CC(C)Oc1ccc(C(CC(=O)O)Cc2ccccc2)cc1 (stereo not drawn)	-5	-11	0	-6	-3	/
O=C(/C=C/c1ccccc1)NC(NC(=S)Nc1cccc(Cl)c1)C(Cl)(Cl)Cl (stereo not drawn)	0	-5	-4	-6	-3	/
O=C(NC1CCCc2ccccc21)c1ccccn1 (stereo not drawn)	-2	2	0	-5	0	/
C=CCN(CC=C)Cc1c(O)ccc2c1oc(=O)c1ccccc12	34	30	6	-10	0	23
Cc1ccc(-c2csc3n[nH]c(=S)n23)cc1	-1	63*	-3	60*	-5	/	A3G conf=82*;UDG A3G counter=-1;PfGluPho conf=40
NC(=O)/C=C/C(=O)Nc1ccc(Cl)cc1	-4	-1	-1	-12	0	/
SMILES	HKDC1 inh	PfGluPho inh	iPSC survival up	A3G deaminase	APOBEC3A inh	HKDC1 act conf	others
CC1(C)Cc2c(c(N3CCOCC3)nc3sc(C(=O)N4CCCCC4)c(N)c23)CO1	7	68*	-2	47*	0	/	A3G conf=28*;UDG A3G counter=4;PfGluPho conf=15
CCc1cccc(OCCn2nc(C(=O)O)c3ccccc3c2=O)c1	0	32	2	-5	1	/
Oc1ccc(/C=N/NC(=S)Nc2cccnc2)c(O)c1	-40	-9	-1	-5	2	15
Cc1cc(C)n2nc(SCC(=O)NC3CCCC(C)C3C)nc2n1 (stereo not drawn)	-2	-13	1	-4	-6	/
c1ccc(-c2nn3c(Cn4cnc5ccccc54)nnc3s2)cc1	-21	64*	0	49*	11	/	A3G conf=43*;UDG A3G counter=3;PfGluPho conf=27
COC(=O)/C=c1/sc2nc3ccccc3n2c1=O	-32	75*	-1	73*	1	/	A3G conf=75*;UDG A3G counter=-3;PfGluPho conf=40
CCN(CC)c1ccc(N)cc1S(=O)(=O)Nc1ccc(OC)cc1	-4	13	-1	-8	0	/
Cc1ccc(C)c(-n2sc3ccc(F)cc3c2=O)c1	4	115*	-4	56*	0	/	A3G conf=61*;UDG A3G counter=-3;PfGluPho conf=107*;Diaph ctr 10uM=-25;Diaphorase 30uM=-27
COC(=O)CCC(=O)Nc1sc(Cc2ccccc2)c(C)c1C(N)=O	-44	75*	-1	45*	0	-23	A3G conf=57*;UDG A3G counter=0;PfGluPho conf=63*;Diaph ctr 10uM=27;Diaphorase 30uM=-2
CC(C)(C)n1[nH]c2c3c(ccc2c1=O)C(=O)c1ccccc1C3=O	42*	29	16	3	5	12
CCN(CC(=O)Nc1c(F)cccc1F)C(=O)c1ccc2ccccc2n1	-9	-5	0	-12	-1	/
CC(=O)N1CCOc2ccc(S(=O)(=O)N(C)c3cccc(C)c3)cc21	-5	1	0	4	3	/
CC(=O)C1=C(c2ccccc2)N(C(C)=O)n2c(C)nnc2S1	-315	-3	-1	-3	1	-125*
Cc1ccccc1-n1c(SC(C)C(=O)NCC2CCCO2)nnc1-c1ccncc1 (stereo not drawn)	-6	-4	0	/	/	/
CCOc1ccccc1Nc1nnc(SCc2nnc(-c3cc(OC)c(OC)c(OC)c3)o2)s1	48*	42	1	-11	-7	45
